Compound activity as filed in PubChem BioAssay.
GRIN3A LBD mod – modulates the human NR3A ligand-binding domain; NR3A LBD differential scanning fluorimetry, Tm shift; 0% = protein alone, 100% = glycine-bound protein; Tm shift relative to glycine control, % at 25 µM; actives 2.5% (n = 340,000); AID 1259313;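 active means melting temperature shift of at least 10% of the positive control shift, at one fixed dose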
ZTA DNA inh – blocks Epstein-Barr virus ZTA, an EBNA-1 counter-screen; P03206; ZTA-DNA binding, fluorescence polarization; inhibition, % at 11 µM; actives 0.15% (n = 320,000); in the data active means inhibition above about 33%
Target sequence (P03206 whole entry, looked up): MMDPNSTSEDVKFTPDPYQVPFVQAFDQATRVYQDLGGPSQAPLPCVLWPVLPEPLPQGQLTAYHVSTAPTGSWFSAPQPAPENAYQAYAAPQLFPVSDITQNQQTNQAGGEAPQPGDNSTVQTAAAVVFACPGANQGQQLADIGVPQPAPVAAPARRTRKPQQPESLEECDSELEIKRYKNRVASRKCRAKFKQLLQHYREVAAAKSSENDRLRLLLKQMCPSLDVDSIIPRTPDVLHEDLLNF
NS3 helicase inh – inhibitors of Hepatitis C virus NS3 helicase | NS3 helicase DNA unwinding, Cy5 molecular beacon fluorescence | inhibition, % at 10.9 µM | AID 1800 | actives 0.56% (n = 290,000);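 active means inhibition above the mean of all tested compounds plus 3 SD, set per campaign, cut at about 35% in these data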;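 further: 0% = DMSO wells and 100% = thioflavine S control wells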
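Assay system – hepatitis C virus NS3 helicase domain fragment enzyme · Buffer or medium – MOPS pH 6.5, MgCl2, DTT, Tween20, BSA · Reagent – Cy5/quencher beacon DNA duplex and ATP to start · Compound – single 10.9 µM dose · Timing – 1 h at 25 °C · Technique – Cy5 beacon fluorescence read at start and 1 h · Measure – % inhibition of unwinding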
FID counter – displaces DNA intercalator in HCV helicase counter-screen; DNA fluorescent intercalator displacement, fluorescence; actives 0.17% (n = 290,000); AID 1845; inhibition, % at 7.9 µM; in the data active means inhibition above about 37%;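 further: 0% = vehicle and 100% = reference compound; higher means more ethidium bromide displaced from hairpin DNA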
EBNA-1 inh – blocks EBNA-1 binding to DNA. actives 0.34% (n = 300,000). EBNA-1 DNA binding, fluorescence polarization. AID 1950. inhibition, % at 14.8 µM; in the data active means inhibition above about 28%
FGF22 binding – shifts melting point of recombinant human FGF22. Q9HCT0. recombinant FGF22 thermal shift, SYPRO orange fluorescence; percent of sucrose octasulfate shift, DMSO zero. activity (Tm shift, normalised), % at 9.99 µM. actives 1.5% (n = 340,000). AID 651658;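 active means mean Tm shift, scaled 0 neutral to 100 positive control, at about 1.3% or above, every replicate too, limit read from the data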
Target sequence (Q9HCT0 whole entry, looked up): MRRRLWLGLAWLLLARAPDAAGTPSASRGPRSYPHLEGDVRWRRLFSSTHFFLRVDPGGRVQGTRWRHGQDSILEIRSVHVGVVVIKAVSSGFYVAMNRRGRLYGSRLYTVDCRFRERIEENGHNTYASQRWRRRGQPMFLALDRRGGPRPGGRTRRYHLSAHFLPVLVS
The depositor's hits bear a star; / = no result shown. Most compounds without a hit are left out; they make up all but 3.6% or so of the library.

SMILES	GRIN3A LBD mod	ZTA DNA inh	NS3 helicase inh	FID counter	EBNA-1 inh	FGF22 binding
O=C(c1ccncc1)N1CC2(C1)[C@H](c1ccccc1)[C@@H](CO)N2CC1CCOCC1	/	/	/	/	/	-0.6
C[C@@H]1CN([C@@H](C)CO)C(=O)c2cccc(NC(=O)c3ccncc3)c2O[C@H]1CN(C)Cc1ccc(C(F)(F)F)cc1	/	/	/	/	/	0.0
CC(=O)Oc1cccc(C2C3=C(CC(C)(C)CC3=O)Nc3ccccc3N2C(C)=O)c1 (stereo unspecified)	0.7	-9.3	0.6	-12.8	-18.5	0.0
COc1ccc(OCC(=O)Nc2ccc(NC(=O)c3ccco3)cc2)cc1	5.9	7.3	-3.6	-14.1	6.6	/
Cc1ccc(S(=O)(=O)N2CCCCC2)cc1NC(=O)COc1ccccc1F	2.5	8.8	6.2	-11.4	4.7	43.2*
CC(N=C1CC(C)(C)CC(=O)/C1=C(/O)CCCN1C(=O)c2ccccc2C1=O)C(=O)O (stereo unspecified)	-0.1	-3.6	2.5	-25.4	-11.5	42.9*
CCN1C(=O)CC2CCCC1C2 (stereo unspecified)	11.2*	/	/	/	/	-0.3
NC(=S)N/N=C/c1ccc2ccccc2c1	17.6*	-8.8	-1.9	3.0	13.3	0.3
O=C(N/N=C/c1ccco1)c1ccccc1OCc1ccccc1Cl	-5.4	-3.5	-0.9	-28.4	11.4	0.1
NC1=NC(=O)/C(=C/c2ccccc2OS(=O)(=O)c2ccc3ccccc3c2)S1	17.5*	5.2	-7.6	4.8	0.0	/
C[C@@H]1CN([C@@H](C)CO)C(=O)c2cc(C#C[C@@H](C)O)cnc2O[C@@H]1CN(C)C(=O)Nc1ccc(F)cc1	/	/	/	/	/	-0.3
O=C(c1ccc(-c2ccccc2)cc1)C1CCCN(C(=O)Cn2cncn2)C1 (stereo unspecified)	-1.1	-12.9	2.8	-31.3	-4.6	42.9*
NC(=S)NN=C1CCSCC1	-1.9	/	/	/	/	43.1*
CCOc1cccc2sc(N(CCCN(C)C)C(=O)c3ccc(S(=O)(=O)N(C)Cc4ccccc4)cc3)nc12	-5.3	-15.8	-39.4	39.1*	9.4	0.1
COc1ccc(C2CC(c3cccc(Cl)c3)=NN2c2ccc(S(N)(=O)=O)cc2)cc1 (stereo unspecified)	28.4*	/	/	/	/	/
CSc1nc2ccccc2n1Cc1cccc(F)c1	-3.8	4.9	-1.6	-18.5	5.9	/
COc1cc(NC(=S)NCc2ccco2)cc(OC)c1OC	19.4*	2.9	2.7	-4.9	6.1	/
O=C(Nc1ccccc1)N1C[C@H]2[C@@H](c3ccccc31)[C@@H](CO)N2C(=O)c1cccnc1	/	/	/	/	/	-1.1
COc1ccc(-c2ccc([C@H]3[C@H]4C=CC[C@@H](C)[C@@H]4C(=O)N3Cc3ccccc3)c(F)c2)cc1OC	-0.8	10.7	/	/	2.2	0.1
CCCCn1c(N)c(N(CC)C(=O)c2cc(Br)ccc2Cl)c(=O)[nH]c1=O	-0.5	-6.1	-5.0	-3.5	5.3	43.6*
COc1ccc(CN(C)C[C@H]2Oc3ccc(NC(=O)C4CC4)cc3C(=O)N([C@@H](C)CO)C[C@H]2C)cc1	/	/	/	/	/	-0.3
N#C/C(=C\c1ccc(OC(=O)c2ccccn2)cc1)C(N)=O	-11.7	14.6	6.8	-7.9	6.6	/
CCCNC(=O)Nc1ccc2c(c1)C(=O)N(C)C[C@@H](OC)[C@H](C)CN(C(=O)c1ccccc1F)[C@@H](C)CO2	/	/	/	/	/	0.8
COc1ccc2nc(Nc3ccc4c(c3)OCO4)sc2c1	16.3*	-24.4	-8.4	-2.0	-0.4	/
CCCCN(CCCC)C1=Nc2ccccc2N/C1=C(/C#N)C(=O)OCC	16.8*	1.8	20.9	-19.9	-0.1	/
SMILES	GRIN3A LBD mod	ZTA DNA inh	NS3 helicase inh	FID counter	EBNA-1 inh	FGF22 binding
C[C@H]1CN([C@@H](C)CO)C(=O)c2c(c3ccccc3n2C)-c2ccccc2CO[C@H]1CN(C)Cc1ccc(Oc2ccccc2)cc1	/	/	/	/	/	1.3*
COc1cc(N=c2ssnc2Cl)c(OC)cc1Cl	19.0*	-14.6	10.7	1.2	-8.8	0.0
Cc1ccccc1N=Nc1ccc(O)c2ncccc12	-4.9	4.6	7.7	-2.8	-2.8	0.0
Cc1cc(C)cc(Oc2cc(NC(=O)c3cn(C)nc3C)cc([N+](=O)[O-])c2)c1	13.5*	-4.7	2.6	1.5	-2.1	/
CNC[C@H]1Oc2c(NC(=O)c3cnccn3)cccc2C(=O)N([C@@H](C)CO)C[C@H]1C	/	/	/	/	/	0.1
Cc1ccc(C(=O)O)cc1NC(=O)C1=CSCCO1	20.9*	-32.1	4.4	0.3	-5.3	-0.1
Cc1cc(Cl)ccc1Oc1ccc(C(N)=O)cc1[N+](=O)[O-]	1.6	-6.7	-2.3	2.1	-12.3	/
C=C(C)C(=O)N1CC2(CC(c3cccc(NC(=O)c4ccccc4)c3)=NO2)C[C@@H]1C(N)=O (stereo partly specified)	0.2	-7.1	1.1	-11.3	-4.9	44.1*
CCCNC(=S)N1CCN(c2nc(-c3ccc(C)cc3)cs2)CC1	11.9*	1.2	3.5	-17.5	-7.4	0.0
CCCCCCC#Cc1cncc(C(=O)NNC(=O)Nc2cc(Cl)cc(Cl)c2)c1	15.9*	-6.9	-0.8	-3.7	9.5	-0.2
CCN(CC)CCOC(=O)c1ccc(NC(=O)CCCN2C(=O)/C(=C/c3cccs3)SC2=S)cc1	-3.5	/	-33.8	44.0*	/	0.1
O=C(NC1CCCC1)N1CC2(C1)[C@H](c1ccccc1)[C@@H](CO)N2CC1CCOCC1	/	/	/	/	/	-0.3
CC(=O)NNC(=O)c1sc(=S)n(C)c1C	0.6	-5.5	7.2	-1.6	1.1	-0.1
Cc1cccc(OCc2cc(-c3ccccc3)no2)c1C	1.2	-6.1	-5.6	-15.7	5.6	-0.1
CC1(C)Cc2c(cnn2-c2ccccc2)C(NC(=O)CCc2ccc(=O)[nH]n2)C1 (stereo unspecified)	12.6*	-2.1	-0.4	-27.2	1.1	0.0
CO[C@H]1CN(C)C(=O)c2cc(NS(C)(=O)=O)ccc2OC[C@@H](C)N(C(=O)CN(C)C)C[C@H]1C	/	/	/	/	/	-0.4
O=C1c2cccc3cccc(c23)C(=O)N1/N=C/c1ccc(O)cc1O	25.1*	4.8	6.0	4.8	5.1	/
Cc1ccc(S(=O)(=O)Nc2ccccc2NS(=O)(=O)c2ccc(C)cc2)cc1	/	/	/	/	/	0.2
C[C@H](CO)N1C[C@H](C)[C@@H](CN(C)C(=O)c2ccncc2)Oc2ncc(C3=CCCCC3)cc2C1=O	/	/	/	/	/	-0.2
CNc1ccc(Br)cc(C(=O)/C=C/c2ccc(OC)cc2OC)c1=O	-1.7	4.0	33.5	-18.6	-2.3	/
